Test: Toxicity liver stage against HepG2, at 10uM
Format: cell-based
Design: test concentration 10 uM, cell line HepG2-A16-CD81EGFP
Conditions: human, HepG2-A16-CD81EGFP cells; read-out: INHIBITION
Outline: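 Uninfected HepG2-A16-CD81EGFP cells, 3 × 10^3 per well, 1536-well, plated on prespotted compound at 10 μM final, parasite-free screening media added to match infected plates; puromycin 10 μM positive, DMSO 0.5% negative; run in parallel with 48 h PbLuc assay at 37 °C, 5% CO2; viability by CellTiter-Glo luminescence, normalized to controls.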

SMILES | cytotoxicity at 10 µM
CCNC(=O)N1CCC(c2ccccc2)C1 (configuration not stated) | -3.57%
NC(=O)CN1C(=O)CO[C@H]2CN(Cc3ccc(Cl)cc3)C[C@H]21 | 13%
CN1C(=O)CO[C@H](c2ccc(NC(=O)Cc3cccs3)cc2)[C@H]1CO | 0.931%
CC1CCN(C(=O)c2cnc3cc(C(=O)N(C)C)n(C)c3c2)CC1 | 6.14%
CSCC[C@H](NC(=O)Cn1ccc2ccc(Cl)cc21)C(=O)O | 6.59%
COc1ccc2nnc(CCCC(=O)NCCc3ccccc3)n2n1 | -5.11%
O=C(c1cscn1)N1CCC2(CCCN(CCOc3ccccc3)C2)C1 (configuration not stated) | 1.38%
COCCCN1CC2(CCCCN2C(C)=O)CC1=O (configuration not stated) | 16.3%
Cc1cc(F)ccc1C(=O)N1C[C@@H]2COC[C@]2(COCC2CC2)C1 | -146%
O=C(NC1CCc2c(ccc(=O)n2CC2CC2)C1)c1ccsc1 (configuration not stated) | -4.48%
O=C(Cc1ccccn1)N1CCC2(CCCN(CC3CCOCC3)C2)C1 (configuration not stated) | -122%
COc1nn(C)c2c1CCCN(S(=O)(=O)c1cccc(F)c1)C2 | -129%
O=C(c1cscn1)N1CC[C@@H]2[C@@H]1CCN2c1ccccn1 | 5.95%
Cc1ccc(C(=O)N2CCc3ncnc(C)c3CC2)o1 | 7.89%
COCC1COCCC12CCN(C(=O)CCc1ccccc1C)CC2 (configuration not stated) | -1.52%
Cc1cc(F)ccc1NC(=O)Cn1cc(C(=O)O)ccc1=O | -0.555%
COC(=O)CNC(=O)CSCc1nc(O)c2cc(C)sc2n1 | 1.45%
CCOc1ccc(-n2nnc(C(=O)O)c2-c2ccccn2)cc1 | -9.31%
O=C(c1ccsc1)N1C[C@@H]2C[C@@H](c3nnc(C4CC4)o3)O[C@@H]2C1 | -6.15%
CO[C@@H]1CC[C@H]2[C@H]1OCCN2C(=O)C1=CCCC1 | -6.34%
CCN(Cc1ccccc1)C(=O)c1cc(C2CCCN2C)ccn1 (configuration not stated) | -14.2%
Cc1ccccc1C(=O)N1CCC(n2nnc3cc(F)ccc32)CC1 | 3.94%
CC(c1cccc(Cl)c1)N1CCN(S(C)(=O)=O)CC1 (configuration not stated) | 1.81%

SMILES | cytotoxicity at 10 µM
CCOC(=O)N1CCC(C(=O)Nc2nnc(C(F)(F)F)[nH]2)CC1 | -6.01%
CC(CN1CCOCC1)NC(=O)Nc1cccnc1-n1cccn1 (configuration not stated) | -1.7%
CS(=O)(=O)NC1CCN(C(=O)NCC2CCCO2)CC1 (configuration not stated) | -1.9%
NC(=O)COCCNC(=O)Nc1sc2ccccc2c1Cl | 8.81%
CN(CCSc1nncn1CC(F)(F)F)c1ccccc1 | -1.86%
CN(C)C(=O)Cc1ccc(NCc2nccn2C)cc1 | -8.73%
CC(C)CC(NC(=O)CN(C)C(=O)c1ccco1)c1cccs1 (configuration not stated) | -1.24%
CCN(Cc1ccccn1)C1CCN(c2ccccc2)C1=O (configuration not stated) | 4.34%
Cc1cccc(N2CCN(C(=O)CNCCn3cc(C)cn3)CC2)c1 | -2.83%
CN(C)c1cccc(C(=O)Nc2cnn(Cc3ccccn3)c2)c1 | 4.81%
Cc1nc(CN2CCN(CCCc3ccccc3)CC2)no1 | 11.7%
CCCc1noc(C(C)N(CC)Cc2ccco2)n1 (configuration not stated) | 7.3%
Cc1nc(CSCCC(=O)NCCNC(=O)OC(C)(C)C)cs1 | -2.3%
CN(C1CCCCC1)S(=O)(=O)NC1CCN(c2ncccn2)CC1 | 6.99%
CC(C)Nc1cccc(C(=O)NCC(O)c2ccc(F)cc2F)c1 (configuration not stated) | 14.8%
CCOCCC1(CNC(=O)c2ccc(C)nc2)CCCC1 | 7.25%
CN(C)c1ncccc1C(=O)N1CCN(C2=NCC(C)(C)S2)CC1 | 5.03%
Cc1cccn2c(=O)cc(CN3CCCC3Cn3cncn3)nc12 (configuration not stated) | 0.714%
C[S+]([O-])c1nncn1CC(=O)c1ccc(OC(F)F)cc1 (configuration not stated) | -8.56%
Cc1cnn(CC2CN(CCS(C)(=O)=O)CCO2)c1 (configuration not stated) | -2.25%
Cc1cc(CNC(=O)[C@H]2CCCCN2C(=O)OC(C)(C)C)on1 | -0.82%
CCc1nc(CN(C)C2CCN(Cc3nc(C4CC4)no3)C2)no1 (configuration not stated) | 14.9%
CCNC(=O)CN1CCN(c2ccnc3c(F)ccc(F)c23)CC1 | 11.7%

SMILES | cytotoxicity at 10 µM
NC(=O)c1cnc(NC2CCN(c3ccccc3)CC2)c(Cl)c1 | 6.07%
COc1ncc(C)cc1NC(=O)COc1ccccc1F | -9.52%
Cc1c(NCC(C)(C)C)cccc1C(=O)NCc1ncnn1C | -3.53%
OCCN1CCC(CNCc2ccc(Br)cc2)CC1 | -8.29%
CCN(CC)C(=O)CN(C)C(=O)c1cc(-c2cccc(Cl)c2)no1 | 4.28%
O=C(NCCNc1cncc(Br)c1)c1ccc(O)cc1 | 3.73%
O=C(Nc1ccc(F)cc1)C1CCc2ccccc2N1 (configuration not stated) | 2.4%
CCOc1nnc(CN(Cc2ccccc2)CC(O)c2ccco2)s1 (configuration not stated) | -1.57%
COCCCNC(=O)Nc1cccc(Cl)c1-n1cccn1 | 1.13%
CCN(C(C)=O)c1nc(CN2CCN(c3nccs3)CC2)cs1 | -6.01%
Brc1cnc(NCc2ccccc2N2CCOCC2)nc1 | 1.3%
COc1cncc(N2CCN(Cc3ccncc3Cl)CC2)n1 | 1.66%
CCS(=O)(=O)NCCCNc1ncnc2cc(F)c(F)cc12 | 9.29%
COc1ccccc1C(C)(C)NC(=O)NC1CCC(O)CC1 (configuration not stated) | -3.6%
CCOc1ccc(CN(C)C(=O)COc2ccc(C)nc2)cc1 | 22.7%
CN1CCN(S(=O)(=O)c2cncc(F)c2)c2ccccc2C1 | -3.69%
COc1cc(CN(C)C(=O)NCCC2CCCO2)ccc1SC (configuration not stated) | -13.8%
CCc1nsc(NC2CCCn3nc(CC)nc32)n1 (configuration not stated) | 16.2%
CN(C)CCn1c(=O)oc2ccc(NC(=O)c3cc(Cl)c[nH]3)cc21 | 6.79%
OC(CN1CCN(c2ncccn2)CC1)c1cccc(F)c1 (configuration not stated) | 2.4%
COc1ccc(NC(=O)C(c2cccc(F)c2)N2CCOCC2)cc1 (configuration not stated) | 2.42%
CC(C)[C@H](CO)Nc1nccc(-c2c[nH]nc2-c2ccncc2)n1 | -4.66%
CCC[C@@H]1CN(c2cncc(C(=O)N3CCOCC3)n2)C[C@H]1N(C)C | 4.63%

SMILES | cytotoxicity at 10 µM
Cc1nn(C)c(C)c1CN(Cc1cccn1-c1ncccn1)C(C)C | -0.316%
OCC1CCCCN1Cc1nc(Cc2cccc(F)c2)no1 (configuration not stated) | -137%
Cc1cc(C)c(C(=O)N[C@H](C(N)=O)c2ccccc2)c(=O)[nH]1 | -2.06%
CCc1ccc(CN(C)Cc2cnc(S(=O)(=O)CC)n2CCOC)cc1 | -2.19%
CC(C)c1noc(C2CCCN2S(=O)(=O)N2CCCCCC2)n1 (configuration not stated) | 4.73%
CC(=O)N1CCc2c(nc(-c3cccnc3)nc2N(C)CC(O)CO)C1 (configuration not stated) | -2.03%
Cc1nc(-c2nnc(SCC(=O)O)n2C(C)c2ccccc2)co1 (configuration not stated) | -6.3%
CCC(NC(=O)c1cnc(-c2cccnc2)nc1)c1ccnn1C (configuration not stated) | -2.11%
Cc1cc(CN2CCC(CNC(=O)c3ccc4[nH]cnc4c3)C2)[nH]n1 (configuration not stated) | -145%
C[C@@H]1CN(C(=O)C2CCS(=O)(=O)CC2)C[C@@]1(O)C1CC1 | 3.99%
CCC[C@H]1CN(CCS(C)(=O)=O)C[C@@H]1NC(=O)c1ccccc1F | -5.88%
Cc1nc2sccn2c1C(=O)N1CCc2c(nc(N)[nH]c2=O)C1 | -3.22%
COc1ccccc1OCc1cc(C(=O)N2CCCCCC2CO)n[nH]1 (configuration not stated) | -2.48%
O=C(NCCc1cnccn1)c1cccc(S(=O)(=O)NC2CCOC2)c1 (configuration not stated) | 6.3%
CCC(OC)C(=O)N1CCc2nc(NC)nc(C(=O)N3CCCC3)c2C1 (configuration not stated) | -18.3%
CN1CCC(c2nnc(CN3CCC(O)CC3)n2C)CC1 | -8.94%
Cc1ccc(CNC(=O)Nc2nccs2)cn1 | -23.8%
Cc1nn(C)c(Cl)c1C1CCCN1Cc1nnc(C2CC2)o1 (configuration not stated) | -6.18%
N#Cc1ccc(CN2CCCCC2Cn2cccn2)cc1 (configuration not stated) | -8.96%
NC(=O)c1cccc(C(=O)N2CCCC(n3ccnc3)C2)c1 (configuration not stated) | -14%
CC(C)c1noc(CN2CCN(C(=O)c3cccc(F)c3)CC2)n1 | -4.27%
Cc1nn(C)c(N(C)C)c1CNCc1cccc(Cn2ccnc2)c1 | -12%
CCCc1nc(CN2CCCC2c2cnn(C)c2)cs1 (configuration not stated) | 0.441%

SMILES | cytotoxicity at 10 µM
Cc1nc(C)n(CC2CCCN2CCOc2ccc(F)cc2)n1 (configuration not stated) | 3.06%
Cn1c(C2CC2)nc2c1CCN(CC(=O)Nc1ccncc1)C2 | -11.8%
CC1CN(C)CCN1Cc1cccc(C(=O)N(C)C)c1 (configuration not stated) | -0.192%
CC(C)n1ccnc1CN1CCCN(C(=O)CC2CCCO2)CC1 (configuration not stated) | -12.8%
COCCOc1cccc(C(=O)N2CCCCC2c2nccs2)c1 (configuration not stated) | -9.5%
Cc1ccc(OCCN(C)C(C)c2cccc(S(N)(=O)=O)c2)cc1 (configuration not stated) | -29.3%
Cc1ccoc1C(=O)NC1CCN(C(=O)Nc2ccccn2)CC1 | 1.97%
CCc1nc(C2CCCN(C(=O)c3ccc(OC)cc3)C2)no1 (configuration not stated) | -15.6%
CC(O)CN1CCN(C(=O)c2cccc3[nH]ncc23)CC1 (configuration not stated) | -20.5%
CCc1cnc(CN(C(C)=O)C2CCN(CCc3cnn(C)c3)C2)o1 (configuration not stated) | -5.85%
CN(Cc1ccccc1F)C(=O)CS(=O)(=O)Cc1ccc(Cl)c(Cl)c1 | 3.2%
Cc1cc(C(=O)N[C@H](C)c2onc(-c3cccnc3)c2C(=O)O)c(C)o1 | 1.47%
Cc1ccc(CN2Cc3ccnn3CC(C(=O)NCC3CC3)C2)o1 (configuration not stated) | -15.9%
O=C(NCc1cccs1)c1nc2c(o1)CN(CC1CC1)C2 | -2.83%
COCCO[C@H]1CCN(Cc2cccnc2)[C@H]1Cc1cccnc1 | 0.0623%
CN1CCN(C2COC3(CCN(CC4CC4)CC3)C2)CC1 (configuration not stated) | -6.81%
O=C1CCCN1Cc1nnc2n1CCN(Cc1ccccn1)CC2 | -9.87%
Cn1cc(CN2CCC(F)(F)C3(CCN(c4cnccn4)C3)C2)cn1 (configuration not stated) | -9.93%
Cn1cccc1C(=O)NC[C@]12COC[C@H]1CN(Cc1nccs1)C2 | -2.74%
COC1COC2(CCN(Cc3cccc(Cl)c3)CC2)C1 (configuration not stated) | -1.31%
